Laboratory results as given in ChEMBL document CHEMBL4251588, “2-Alkoxycarbonyl-3-arylamino-5-substituted thiophenes as a novel class of antimicrotubule agents: Design, synthesis, cell growth and tubulin polymerization inhibition” (Eur J Med Chem, 2018).
Calls of active or inactive are those of the source. The rule behind the calls is not given here.

Columns and labels:
L1210 = experiment: Antiproliferative activity against mouse L1210 cells after 2 days by Coulter counter method; format: functional, cell-based; conditions: L1210, 48 h
Procedure, shortened: (§1)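 Cells suspended at 300,000–500,000 cells/mL; 100 μL suspension added to 100 μL of compound dilutions. Incubated at 37 °C for 2 days (L1210, FM3A), 3 days (CEM) or 4 days (HeLa), then counted by Coulter counter. IC50 is the concentration giving 50% inhibition of proliferation. Values are mean ± SD of two to three independent experiments.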

FM3A = experiment: Antiproliferative activity against mouse FM3A cells after 2 days by Coulter counter method; format: functional, cell-based; conditions: 48 h
Procedure, shortened: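 Cells suspended at 300,000–500,000 cells/mL; 100 μL suspension added to 100 μL of compound dilutions. Incubated at 37 °C for 2 days (L1210, FM3A), 3 days (CEM) or 4 days (HeLa), then counted by Coulter counter. Values are mean ± SD of two to three independent experiments.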

CCRF-CEM = experiment: Antiproliferative activity against human CEM cells after 3 days by Coulter counter method; format: functional, cell-based; conditions: 72 h; procedure, shortened: as §1
HeLa [1] = experiment: Antiproliferative activity against human HeLa cells after 4 days by Coulter counter method; format: functional, cell-based; conditions: 96 h; procedure, shortened: as §1
PBL [2] = experiment: Growth inhibition of resting human PBL after 72 hrs by MTT assay; format: cell-based
Procedure, shortened: (§2)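 Donor PBL isolated by density gradient, washed, held overnight at 1.0 × 10^6 cells/mL in RPMI-1640 with 10% FBS. Non-adherent cells reseeded at 5 × 10^5 cells/mL, with 2.5 μg/mL PHA (proliferating) or without it (resting), then given compound dilutions. MTT viability read after 72 h. GI50 is the concentration giving 50% growth reduction; mean ± SEM of two experiments.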

PBL [3] = experiment: Growth inhibition of human PHA-stimulated PBL after 72 hrs by MTT assay; format: cell-based; procedure, shortened: as §2
[4] = Inhibition of bovine brain tubulin polymerization in presence of GTP by spectrophotometric analysis; design: species or system Bos taurus
Procedure, shortened: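 0.4 mM GTP added, mixtures rewarmed to 30 °C in cuvettes and turbidity followed at 350 nm.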

Bos taurus = species: Bos taurus; experiment: Inhibition of [3H]colchicine binding to bovine brain tubulin at 5 uM relative to control
Procedure, shortened: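 Reaction mixtures held 1 μM tubulin, 5 μM [3H]colchicine and 5 μM test compound. Inhibition of radiolabelled colchicine binding was measured by a previously described method.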

HeLa [5] = experiment: Cell cycle arrest in human HeLa cells assessed as reduction of cells at G1 phase up to 500 uM after 24 hrs by propidium iodide staining-based flow cytometric analysis; format: functional; conditions: in the assay text read “500 nM” for “500 uM”
Procedure, shortened: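 5 × 10^5 HeLa cells exposed to graded compound levels for 24 h; harvested, fixed in ice-cold 70% ethanol, lysed in buffer containing RNase A and 0.1% Triton X-100, PI-stained, DNA content read by flow cytometry. Phase percentages are means ± SEM of two independent experiments.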

HeLa [6] = experiment: Induction of apoptosis in human HeLa cells at 125 to 500 nM after 24 to 48 hrs by annexin V-FITC/propidium iodide staining-based flow cytometric analysis; format: functional, cell-based
Procedure, shortened: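 Treated HeLa cells were harvested at 24 or 48 h and double-labeled with annexin-V-FITC, which marks exposed phosphatidylserine, and PI. Apoptotic fractions were measured by flow cytometry; mean ± SEM of three independent experiments.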

HeLa [7] = experiment: Cell cycle arrest in human HeLa cells assessed as increase in cells at S phase at 500 nM after 24 hrs by propidium iodide staining-based flow cytometric analysis
HeLa [8] = experiment: Cell cycle arrest in human HeLa cells assessed as accumulation of cells at G2/M phase at 500 nM after 24 hrs by propidium iodide staining-based flow cytometric analysis
HeLa [9] = experiment: Cell cycle arrest in human HeLa cells assessed as increase in cyclin B1 expression after 24 hrs by Western blot analysis; format: functional, cell-based
Procedure, shortened: (§3)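 HeLa cells treated for 24 or 48 h at several concentrations, washed in ice-cold PBS, lysed on ice 30 min and spun at 15000 x g, 4 °C. 10 μg protein separated by SDS-PAGE, blotted, blocked in 3% BSA, probed overnight at 4 °C with primary antibodies, peroxidase secondary and ECL detection. Stripped membranes reprobed for β-actin as loading control.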

HeLa [10] = experiment: Cell cycle arrest in human HeLa cells assessed as decrease in cyclin B1 expression after 48 hrs by Western blot analysis; format: functional, cell-based; procedure, shortened: as §3
HeLa [11] = experiment: Cell cycle arrest in human HeLa cells assessed as decrease in Cdk1 Y15 phosphorylated protein level at 250 nM after 24 to 48 hrs by Western blot analysis; format: functional, cell-based; procedure, shortened: as §3
HeLa [12] = experiment: Induction of mitochondrial depolarization in human HeLa cells at 100 to 250 nM by JC-1 staining-based flow cytometric analysis; format: functional, cell-based; conditions: TDE = time-dependent effect
Procedure, shortened: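 Mitochondrial potential followed in HeLa cells after 6, 12, 24 or 48 h of exposure. Cells stained with the lipophilic cation JC-1 and the fraction with low Δψmt scored by flow cytometry; mean ± SEM of three independent experiments.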

HeLa [13] = experiment: Induction of ROS production in human HeLa cells at 250 nM after 12 to 24 hrs by H2DCFDA staining-based flow cytometric analysis; format: functional, cell-based
Procedure, shortened: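 HeLa cells treated for 6, 12, 24 or 48 h, then loaded with H2-DCFDA and ROS read by flow cytometry; mean ± SEM of three independent experiments.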

HeLa [14] = experiment: Induction of apoptosis in human HeLa cells assessed as decrease in Bcl-2 levels at 100 to 250 nM after 24 hrs by Western blot analysis; format: functional, cell-based
Procedure, shortened: (§4)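 HeLa cells exposed to compound for varied times, washed twice in ice-cold PBS, lysed on ice 30 min and spun 15000 x g at 4 °C. 10 μg protein per lane by SDS-PAGE, blotted, blocked in 3% BSA, primary antibodies (Bcl-2, Mcl-1) overnight at 4 °C, peroxidase secondary 60 min, ECL detection; membranes stripped and reprobed for β-actin as loading control.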

HeLa [15] = experiment: Induction of apoptosis in human HeLa cells assessed as decrease in Mcl-1 levels at 100 to 250 nM after 24 hrs by Western blot analysis; format: functional, cell-based; procedure, shortened: as §4
HeLa [16] = experiment: Cell cycle arrest in human HeLa cells assessed as reduction in cdc25c expression at 100 nM after 24 hrs by Western blot analysis

Row | SMILES | IC50 (L1210) [nM] | IC50 (FM3A) [nM] | IC50 (CCRF-CEM) [nM] | IC50 (HeLa [1]) [nM] | IC50 [4] [nM] | inhibition (Bos taurus) [%] | further results
1 | COC(=O)c1sc(-c2ccc(C)cc2)cc1Nc1cc(OC)c(OC)c(OC)c1 | 150 | 180 | 180 | 260 | 1200 | 70 | GI50 (PBL [2]): 31700 nM; GI50 (PBL [3]): 20000 nM; Activity (HeLa [5]): Active; Activity (HeLa [6]): Active; Activity (HeLa [7]): Active; Activity (HeLa [8]): Active
2 | COC(=O)c1sc(-c2cccc(OC)c2)cc1Nc1cc(OC)c(OC)c(OC)c1 | 1100 | 990 | 690 | 800 |  |  | 
3 | COC(=O)c1sc(-c2ccc(Cl)cc2)cc1Nc1cc(OC)c(OC)c(OC)c1 | 1100 | 880 | 870 | 870 |  |  | 
4 | CCOC(=O)c1sc(-c2ccc(F)cc2)cc1Nc1cc(OC)c(OC)c(OC)c1 | 1100 | 1000 | 990 | 2100 |  |  | 
5 | COC(=O)c1sc(-c2cc(OC)c(OC)c(OC)c2)cc1Nc1cc(OC)c(OC)c(OC)c1 | > 250000 | > 250000 | > 250000 | 162000 |  |  | 
6 | COC(=O)c1sc(-c2ccc(OC)c(OC)c2)cc1Nc1cc(OC)c(OC)c(OC)c1 | 480 | 430 | 470 | 890 | 2700 | 30 | 
7 | COC(=O)c1sc(-c2ccccc2)cc1Nc1cc(OC)c(OC)c(OC)c1 | 240 | 210 | 200 | 670 | 1300 | 57 | GI50 (PBL [2]): 45700 nM; GI50 (PBL [3]): 19000 nM; Activity (HeLa [5]): Active; Activity (HeLa [6]): Active; Activity (HeLa [7]): Active; Activity (HeLa [8]): Active
8 | COC(=O)c1sc(-c2ccc([N+](=O)[O-])cc2)cc1Nc1cc(OC)c(OC)c(OC)c1 | 990 | 930 | 760 | 1000 |  |  | 
9 | COC(=O)c1sc(-c2cccs2)cc1Nc1cc(OC)c(OC)c(OC)c1 | 130 | 160 | 160 | 160 | 1200 | 62 | GI50 (PBL [2]): 85700 nM; GI50 (PBL [3]): 29300 nM; Activity (HeLa [5]): Active; Activity (HeLa [9]): Dose-dependent effect; Activity (HeLa [10]): Active; Activity (HeLa [11]): Active; Activity (HeLa [6]): Active; Activity (HeLa [12]): Tde; Activity (HeLa [13]): Active; Activity (HeLa [14]): Active; Activity (HeLa [15]): Active; Activity (HeLa [16]): Active; Activity (HeLa [7]): Active; Activity (HeLa [8]): Active
10 | CCOC(=O)c1sc(-c2ccc(OC)cc2)cc1Nc1cc(OC)c(OC)c(OC)c1 | 1200 | 1200 | 1100 | 2300 |  |  | 
11 | CCOC(=O)c1sc(-c2ccc(C)cc2)cc1Nc1cc(OC)c(OC)c(OC)c1 | 820 | 820 | 760 | 780 |  |  | 
12 | CCOC(=O)c1sc(-c2ccc(Cl)cc2)cc1Nc1cc(OC)c(OC)c(OC)c1 | 6000 | 5100 | 4600 | 9800 |  |  | 
13 | COC(=O)c1sc(-c2ccc(OC)cc2)cc1Nc1cc(OC)c(OC)c(OC)c1 | 270 | 250 | 230 | 840 | 2000 | 46 | 
14 | CCOC(=O)c1sc(-c2ccccc2)cc1Nc1cc(OC)c(OC)c(OC)c1 | 1100 | 980 | 930 | 1400 |  |  | 
15 | COC(=O)c1sc(-c2ccc(Cl)c(Cl)c2)cc1Nc1cc(OC)c(OC)c(OC)c1 | 5700 | 4600 | 3300 | 5000 |  |  | 
16 | COC(=O)c1sc(-c2ccc(C(F)(F)F)cc2)cc1Nc1cc(OC)c(OC)c(OC)c1 | 1200 | 1100 | 810 | 1300 |  |  | 
17 | CCOc1ccc(-c2cc(Nc3cc(OC)c(OC)c(OC)c3)c(C(=O)OC)s2)cc1 | 6300 | 5700 | 5400 | 4400 |  |  | 
18 | COC(=O)c1sc(-c2ccc(F)cc2)cc1Nc1cc(OC)c(OC)c(OC)c1 | 560 | 720 | 530 | 880 | 2200 | 41 | 
19 | COc1ccc(/C=C\c2cc(OC)c(OC)c(OC)c2)cc1O [COMBRETASTATIN A4] | 3 |  | 2 | 2 |  |  | 
